Laboratory results reported in ChEMBL document CHEMBL1123555, “1,2-Bis(sulfonyl)hydrazines. 3. Effects of structural modification on antineoplastic activity” (1987).

Assays:
Mus musculus [1] = organism: Mus musculus; test: Antitumor activity against B16 melanoma cells in mice. Activity is expressed as optimal effective dose.; assay type: functional
How it was run: (§1)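 Transplanted tumor in mice, given i.p. once daily for 6 consecutive days starting 24 h after implantation. Doses span 10-150 mg/kg per day as fine suspensions homogenized in a few drops of 20% aqueous Tween 80 and made up with isotonic saline. Groups of five; vehicle-injected tumor-bearing controls. %T/C = mean survival time treated/control × 100. Value is the daily dose giving maximum %T/C.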

Mus musculus [2] = organism: Mus musculus; test: Antitumor activity against L1210 leukemia cells in mice calculated as average change in body weight from onset to termination of therapy; assay type: functional
How it was run: (§2)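 Tumor-bearing mice in groups of five, dosed i.p. daily for 6 days from 24 h post-implantation with suspensions in Tween 80/isotonic saline at 10-150 mg/kg per day; vehicle controls run alongside. Mice weighed during the experiment. Average percent body-weight change from onset to termination of therapy was taken as the toxicity index, reported at the optimal-survival dose.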

L1210 = test: Antitumor activity against L1210 leukemia cells in mice, activity is expressed as optimal effective dose.; assay type: functional, Mus musculus; how it was run: as §1
[3] = Antitumor activity against mouse B16 melanoma cells, calculated as average change in body weight from onset to termination of therapy; assay type: functional; how it was run: as §2
[4] = Antitumor activity against B16 melanoma cells in mice, activity is expressed as average survival time of treated/control animals x 100.; assay type: functional, Mus musculus
How it was run: (§3)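 Compound given ip as a fine suspension (homogenized in drops of 20% aqueous Tween 80, made to volume with isotonic saline) at 10-150 mg/kg per day, once daily for 6 consecutive days starting 24 h after implantation. Vehicle-injected tumor-bearing controls were included. Read-out was survival time; body-weight change over therapy was the toxicity indicator.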

Mus musculus [5] = organism: Mus musculus; test: Antitumor activity against L1210 leukemia cells in mice (activity expressed as average survival time of treated/control animals x 100); assay type: functional; how it was run: as §3

| SMILES | Dose (Mus musculus [1]) | Weight change (Mus musculus [2]) | Dose (L1210) | Weight change [3] | T/C [4] | T/C (Mus musculus [5]) |
| --- | --- | --- | --- | --- | --- | --- |
| CN(NS(=O)(=O)c1ccccc1)S(=O)(=O)Cc1ccccc1 | 50 mg/kg | -3.1% | 50 mg/kg | -1.5% |  |  |
| CN(NS(=O)(=O)/C=C/c1ccccc1)S(=O)(=O)c1ccc(Cl)cc1 | 50 mg/kg |  |  | 1.1% |  |  |
| Cc1ccc(S(=O)(=O)NN(C)S(=O)(=O)c2ccc(C)cc2)cc1 | 150 mg/kg | 3.7% | 50 mg/kg | -2.7% |  |  |
| COc1ccc(S(=O)(=O)N(C)NS(=O)(=O)c2ccc3ccccc3c2)cc1 | 100 mg/kg |  |  | -0.1% |  |  |
| Cc1ccc(S(=O)(=O)NN(C)S(=O)(=O)c2ccc(I)cc2)cc1 | 50 mg/kg |  |  | 1.4% |  |  |
| CN(NS(=O)(=O)Cc1ccccc1)S(=O)(=O)c1ccccc1 | 100 mg/kg |  |  | 2.2% | 186% |  |
| Cc1ccc(S(=O)(=O)NN(C)S(=O)(=O)Cc2ccccc2)cc1 | 50 mg/kg | 0.3% | 100 mg/kg | 1% |  | 126% |
| COc1ccc(S(=O)(=O)N(C)NS(C)(=O)=O)cc1 | 20 mg/kg | -6.4% | 20 mg/kg | -7.5% |  |  |
| Cc1ccc(S(=O)(=O)N(C)NS(=O)(=O)c2ccc(Cl)cc2)cc1 | 50 mg/kg | 3.7% | 50 mg/kg | 2.9% |  |  |
| Cc1ccc(S(=O)(=O)NN(C)S(=O)(=O)c2ccc(Cl)cc2)cc1 | 50 mg/kg | 5.5% | 100 mg/kg | -0.4% |  |  |
| CCS(=O)(=O)NN(C)S(=O)(=O)c1ccc(I)cc1 | 30 mg/kg |  |  | 5.2% | 177% |  |
| Cc1ccc(S(=O)(=O)N(C)NS(=O)(=O)c2ccc3ccccc3c2)cc1 |  | 9.3% | 75 mg/kg |  |  |  |
| Cc1ccc(S(=O)(=O)NN(C)S(=O)(=O)c2ccccc2)cc1 | 50 mg/kg | 10.7% | 50 mg/kg | 0.8% |  |  |
| COc1ccc(S(=O)(=O)NN(C)S(=O)(=O)Cc2ccccc2)cc1 | 150 mg/kg |  |  | 0.2% |  |  |
| CN(NS(=O)(=O)c1ccc(Cl)cc1)S(=O)(=O)Cc1ccccc1 | 50 mg/kg | 10.2% | 50 mg/kg | 1.4% |  |  |
| CN(NS(=O)(=O)c1ccccc1)S(=O)(=O)c1ccccc1 | 100 mg/kg | -4.8% | 50 mg/kg | -2.3% | 175% |  |
| CN(NS(=O)(=O)c1ccc2ccccc2c1)S(=O)(=O)c1ccccc1 | 50 mg/kg |  |  | 2.5% |  |  |
| CN(NS(=O)(=O)c1ccc2ccccc2c1)S(=O)(=O)c1ccc(Cl)cc1 | 50 mg/kg | 9% | 100 mg/kg | -4% |  |  |
| CN(NS(C)(=O)=O)S(=O)(=O)c1ccc2ccccc2c1 | 20 mg/kg |  |  | 1.4% | 193% |  |
| CN(NS(=O)(=O)c1ccc(Br)cc1)S(=O)(=O)c1ccccc1 | 50 mg/kg |  |  | -1.6% |  |  |
| Cc1ccc(S(=O)(=O)N(C)NS(=O)(=O)c2ccc([N+](=O)[O-])cc2)cc1 | 100 mg/kg |  |  | 1.4% |  |  |

| SMILES | Dose (Mus musculus [1]) | Weight change (Mus musculus [2]) | Dose (L1210) | Weight change [3] | T/C [4] | T/C (Mus musculus [5]) |
| --- | --- | --- | --- | --- | --- | --- |
| CN(NS(C)(=O)=O)S(=O)(=O)c1ccc(Cl)cc1 | 20 mg/kg | 5.3% | 20 mg/kg | -1.4% |  |  |
| CN(NS(=O)(=O)Cc1ccccc1)S(=O)(=O)Cc1ccccc1 | 150 mg/kg |  |  | -17.1% |  |  |
| COc1ccc(S(=O)(=O)NN(C)S(=O)(=O)c2ccccc2)cc1 | 50 mg/kg | 4.5% | 50 mg/kg | -5.9% |  |  |
| CN(NS(=O)(=O)c1ccccc1)S(=O)(=O)c1ccc(Cl)cc1 | 50 mg/kg | 6.8% | 50 mg/kg | 2.3% |  | 115% |
| COc1ccc(S(=O)(=O)N(C)NS(=O)(=O)c2ccccc2)cc1 | 100 mg/kg | -3.9% | 100 mg/kg | 4.7% |  | 142% |
| COc1ccc(S(=O)(=O)N(C)NS(=O)(=O)c2ccc(C)cc2)cc1 | 100 mg/kg | 9.8% | 150 mg/kg | -14% |  |  |
| Cc1ccc(S(=O)(=O)N(C)NS(=O)(=O)c2ccccc2)cc1 | 150 mg/kg | 2% | 50 mg/kg | 8.5% |  |  |
| CCS(=O)(=O)NN(C)S(=O)(=O)c1ccc(C)cc1 | 50 mg/kg | -2.6% | 30 mg/kg | -1.1% |  | 162% |
| CN(NS(=O)(=O)c1ccc(Cl)cc1)S(=O)(=O)c1ccccc1 | 100 mg/kg | 14.6% | 50 mg/kg | -2.9% |  |  |
| CN(NS(=O)(=O)c1ccccc1)S(=O)(=O)c1ccc2ccccc2c1 | 50 mg/kg | 1.8% | 100 mg/kg | 5.1% |  |  |
| COc1ccc(S(=O)(=O)NN(C)S(=O)(=O)c2ccc(C)cc2)cc1 | 100 mg/kg | 7.8% | 100 mg/kg | 9.1% | 200% |  |
| CN(NS(=O)(=O)c1ccc(Cl)cc1)S(=O)(=O)c1ccc(Cl)cc1 | 50 mg/kg | 1.3% | 150 mg/kg | 4.8% | 163% |  |
| Cc1ccc(S(=O)(=O)NN(C)S(=O)(=O)c2ccc3ccccc3c2)cc1 |  | 8.6% | 75 mg/kg |  |  | 120% |
| CN(NS(C)(=O)=O)S(=O)(=O)c1ccc(I)cc1 | 40 mg/kg |  |  | 4% |  |  |
| COc1ccc(S(=O)(=O)NN(C)S(=O)(=O)c2ccc(OC)cc2)cc1 | 100 mg/kg |  | 50 mg/kg | -2.4% | 191% |  |
| CN(NS(C)(=O)=O)S(=O)(=O)Cc1ccccc1 | 30 mg/kg | 6.7% | 20 mg/kg | 1.9% |  | 165% |
| CN(NS(=O)(=O)c1ccc2ccccc2c1)S(=O)(=O)Cc1ccccc1 | 50 mg/kg | 10.3% | 50 mg/kg |  | 179% |  |
| Cc1ccc(S(=O)(=O)N(C)NS(C)(=O)=O)cc1 | 10 mg/kg | -7.9% | 30 mg/kg | -1.9% |  |  |
| CCS(=O)(=O)NN(C)S(=O)(=O)c1ccc(OC)cc1 |  | -8.7% | 50 mg/kg |  |  | 149% |
| CCS(=O)(=O)NN(C)S(=O)(=O)c1ccc(Cl)cc1 | 10 mg/kg |  |  | -0.1% |  |  |
